Published values gathered from unrelated publications.
Lines come from different studies, so protocols differ.
Target: D(3) dopamine receptor (DRD3, Homo sapiens, UniProt P35462)
Technique: radioligand

SMILES | observed | setting | Ki
CCCCN1CCC(COC(=O)c2ccc(N)c(OCF)c2)CC1 | cell-free assay | – | 3090 nM
CN(C[C@@H]1C[C@H]1CCNC(=O)c1cc2ccccc2[nH]1)[C@@H]1Cc2cccc3[nH]c(=O)n(c23)C1 | ligand displacement | cell membranes | 54.6 nM
O=C1c2ccccc2CCN1CCCCN1CCN(c2cccc(Cl)c2Cl)CC1 | ligand displacement | – | 1 nM
C[C@@H]1Cc2ccccc2N1C(=O)NCCCCN(C)[C@@H]1Cc2cccc3[nH]c(=O)n(c23)C1 | ligand displacement | cell membranes | 300 nM
CCOc1c(O)cc(Br)c2c1CN1CCc3cc(OCC(F)F)c(O)cc3[C@@H]1C2 | cell-free assay | – | 1910 nM
COc1ccccc1N1CCN(CCCCNC(=O)c2cc3cc(OCCF)ccc3[nH]2)CC1 | cell-free assay | – | 0.4 nM
Oc1ccc(CCC2=NCCN2CCc2ccccc2)cc1 | ligand displacement | – | 832 nM
CCN(CC)c1ccc(C2Nc3ccc(C(=O)c4ccccc4)cc3NC3=C2C(=O)CC(C)(C)C3)cc1 (stereo not drawn) | cell-free assay | – | > 10000 nM
COc1ccc(CCC2=NCCN2CCc2ccccc2)cc1 | ligand displacement | – | > 10000 nM
COc1ccc2c(c1)C(=O)N(CCN1CCN(c3ccccc3OC)CC1)C2 | ligand displacement | – | 208 nM
Oc1cccc(CCC2=NCCN2CCc2ccccc2)c1 | ligand displacement | – | > 10000 nM
CC1Cc2ccccc2N1C(=O)NCCCCN(C)[C@H]1CNc2ccccc2C1 (stereo partly drawn) | ligand displacement | cell membranes | 274 nM
